High-throughput results as filed in PubChem.
Tn7 DDE FP: inhibitors of Tn7 peptide binding to fibrin DD(E), primary screen, biochemical, fluorescence polarization, human fibrin, Tn7 probe; Fibrinogen beta chain (Homo sapiens), P02675; FP displacement of FITC-Tn7 peptide from fibrin DD(E); 0% = median of compound wells per plate; inhibition, % at 8.3 µM; 370,000 tested, 0.13% active;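 active = inhibition above the mean of compounds falling within the control limits plus 3 SD of them, cut at about 14% in these data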
Target sequence (P02675 whole entry, looked up): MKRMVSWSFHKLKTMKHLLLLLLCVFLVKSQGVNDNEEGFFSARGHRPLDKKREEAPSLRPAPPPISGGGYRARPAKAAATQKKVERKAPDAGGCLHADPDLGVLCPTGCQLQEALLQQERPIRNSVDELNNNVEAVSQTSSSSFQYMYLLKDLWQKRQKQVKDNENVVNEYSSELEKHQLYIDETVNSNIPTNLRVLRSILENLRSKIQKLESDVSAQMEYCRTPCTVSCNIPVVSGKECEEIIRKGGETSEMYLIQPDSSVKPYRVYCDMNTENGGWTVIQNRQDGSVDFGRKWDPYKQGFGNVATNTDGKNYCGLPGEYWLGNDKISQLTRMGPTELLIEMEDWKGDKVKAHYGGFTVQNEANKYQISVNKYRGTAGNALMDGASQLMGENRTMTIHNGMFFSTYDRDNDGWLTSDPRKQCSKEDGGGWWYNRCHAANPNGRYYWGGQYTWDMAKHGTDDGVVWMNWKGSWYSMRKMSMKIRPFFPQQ
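Assay system: human fibrin DD(E). Input: DD(E) 2 µM final. Medium: Tris buffer with calcium and detergent, pH 7.8. Compound dosing: single point at 8.3 µM. Timing: 10 min plus 3 h, room temperature. Technique: fluorescence polarization of the labelled Tn7 tracer. Read-out: percent inhibition. Replicates: singlicate testing.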
RTF Ca sens inh: cardiac RTF calcium sensitivity inhibitors, primary screen, biochemical, IANBD-TnC fluorescence, EC70 calcium. Troponin I, cardiac muscle (Homo sapiens) + Troponin T, cardiac muscle (Homo sapiens) + …. IANBD-labeled cardiac RTF, Ca2+ fluorescence. inhibition, % at 7.15 µM. 340,000 tested, 0.12% active. AID 493244, 2011;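 active = inhibition above the mean inhibition of all tested compounds plus 3 SD, cut at about 17% in these data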;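 note: assay run at fixed EC70 calcium of 1.6 mM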
RTF Ca sens act: cardiac RTF calcium sensitivity activators, primary screen, biochemical, IANBD-TnC fluorescence, EC20 calcium | Troponin I, cardiac muscle (Homo sapiens) + Troponin T, cardiac muscle (Homo sapiens) + … | IANBD-labeled TnC RTF fluorescence at EC20 calcium; 0% EC20 calcium, 100% full calcium | activation, % at 7.2 µM | 340,000 tested, 0.24% active | AID 493008, 2010;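 active = activation above the mean over all tested compounds plus 3 SD, cut at about 30% in these data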;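 note: rise in fluorescence read as greater calcium sensitivity of cardiac thin filaments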
CRFR2-BP antag: antagonists of CRF-BP/CRF-R2 complex, primary screen, cell-based, HEK293, calcium dye fluorescence, uHTS. CRF-induced calcium fluorescence. inhibition, % at 11.8 µM. 350,000 tested, 0.59% active. AID 588475, 2011;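 active = inhibition of the ligand-induced calcium signal above about 50% at the single tested concentration, limit read from the data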
CRFBP-R2 agonist: agonists of CRF-BP/CRF-R2 complex, primary screen, cell-based, HEK293, calcium dye fluorescence, uHTS. calcium dye fluorescence (FLIPR); percent of saturating CRF peptide response. activation, % at 13.2 µM. AID 588473, 2011. CRF-binding protein / CRF receptor 2 complex (human). 350,000 tested, 0.46% active;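 active = activation of at least 50%, plus an integration ratio under a set limit after plate pattern correction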
Tn6 DDE FP: inhibitors of Tn6 peptide binding to fibrin DD(E), primary screen, biochemical, fluorescence polarization, human fibrin, Tn6 probe; Fibrinogen beta chain (Homo sapiens), P02675; Fibrin DD(E) TRITC-Tn6 fluorescence polarization displacement; inhibition, % at 8.3 µM; 370,000 tested, 0.21% active;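 active = inhibition above a per-campaign cutoff: mean of compounds within control limits plus 3 SD, cut at about 15% in these data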
Numbers stand for hits; i = inactive; nt = not tested or not shown; + = active, no number. A selection: hits, their analogues and other compounds. The true share with any hit is near 1.4%.

SMILES	Tn7 DDE FP	RTF Ca sens inh	RTF Ca sens act	CRFR2-BP antag	CRFBP-R2 agonist	Tn6 DDE FP
CCOC(=O)Cn1cc(CN2CCS(=O)(=O)N(Cc3ccc(OC)cc3)C(C(=O)OC)C2)nn1 (stereo not given)	i	nt	nt	nt	nt	i
Nc1ccc2nc(-c3ccccc3)cnc2c1	i	i	i	i	66	i
O=C(NCCCc1ccccc1)c1cccc([N+](=O)[O-])c1	i	i	i	55.0	i	i
Cc1cccc(NC(=O)Cc2ccc(NC3=NC4CS(=O)(=O)CC4S3)cc2)c1 (stereo not given)	i	i	i	60	i	i
N#Cc1c(N)nc(SCc2ccccc2)c(C#N)c1-c1ccco1	i	i	i	i	i	i
Cc1ccc(-c2cc(C(=O)NN=Cc3ccc(-c4ccccc4)cc3)[nH]n2)cc1	i	nt	nt	nt	nt	i
COc1ccc(C(=O)Nc2nnc(-c3ccccc3)o2)cc1OC	i	i	i	i	i	i
Cc1cc(N2CCN(C)CC2)nc2ccc(NC(=O)CCC(=O)NCCCOC(C)C)cc12	i	i	i	51.1	i	i
COC(=O)[C@]1(CNS(=O)(=O)C2CC2)CC(=O)N(C)[C@@H]1c1ccccc1	i	nt	nt	nt	nt	i
COc1ccccc1Cc1c(C(C)(C)C)nc2ccc(C)cn12	i	nt	nt	nt	nt	i
CS(=O)(=O)OC12CCCN(C1)/C(=C/c1ccc(Cl)cc1)C2 (stereo not given)	i	nt	nt	nt	nt	i
O=C(Nc1ccccc1)n1ccc2ccc(-c3ccc4cc[nH]c4c3)cc21	i	nt	nt	nt	nt	i
CCc1ccc([C@@H]2CC=C(C(=O)O)[C@H](c3ccc(C(C)(C)C)cc3)N2S(=O)(=O)c2ccc(C)cc2)cc1	i	i	i	50	i	i
COC(=O)c1ccc(CSc2nc3c(c(=O)n2-c2ccc(Br)cc2)SCC3)o1	i	i	i	61	i	i
CCCN(CCC)S(=O)(=O)c1ccc(C(=O)Nc2nnc(-c3cccc(OC)c3)o2)cc1	i	i	i	i	100	i
COc1cccc(NC(=S)NC(Cc2ccccc2)c2ccccc2)c1 (stereo not given)	i	nt	nt	84	i	i
CCN1C(=O)CC(N2CCOCC2)C1=O (stereo not given)	i	i	i	i	i	i
O=C1CSC(=S)N1Cc1ccccc1	i	nt	nt	i	i	i
Cc1onc(-c2ccccc2)c1C(=O)Nc1sc2c(c1C(N)=O)CCC2	i	i	i	i	i	i
CN(CCc1ccccc1)C(=O)c1ccc2c(c1)ncn2C1CCCCC1	i	nt	nt	nt	nt	i
S=C(NCc1ccc(Cl)c(Cl)c1)Nc1ccc2c(c1)OCO2	i	i	i	69.2	i	i
CC1=NN(c2ccc(Br)cc2)C(=O)/C1=C/c1ccc(-c2ccccc2C(=O)O)o1	i	i	i	i	i	i
COc1ccc(Cl)cc1Nc1nc(NCCO)nc(N2CCCC2)n1	i	i	i	i	i	i
Nc1ccc(-c2c3ccc(=O)cc-3oc3cc(O)ccc23)c(C(=O)O)c1	nt	i	+	i	231.9	nt
CCCOc1ccc(N2C(=O)CC(N3CCN(C(=O)c4ccco4)CC3)C2=O)cc1 (stereo not given)	i	i	i	i	i	17
O=c1[nH]c2cc3c(cc2cc1C(c1nnnn1C1CCCC1)N1CCCc2ccccc21)OCCO3 (stereo not given)	i	i	i	i	57	i
N#CC(c1ccc(Cl)cc1)c1ccc2c(C(F)(F)F)cc(C(F)(F)F)nc2n1 (stereo not given)	i	i	i	69	i	i
Cc1cccc(CCN2CCN=C2Nc2ccccc2)c1	i	i	i	i	56	i
O=C(Nc1nnc(-c2ccccc2)o1)c1cc(Cl)sc1Cl	i	i	i	i	188	i
CCOC(=O)N1CCN(C(=O)C[C@H]2C[C@@]3(C(=O)OC)C(=C[C@H](C4CCCC4)O[C@@H]3C)N(Cc3ccc(Cl)cc3Cl)C2=O)CC1	i	nt	nt	nt	nt	i
